From ChEMBL document CHEMBL4177623, “Concise syntheses and HCV NS5B polymerase inhibition of (2'R)-3 and (2'S)-2'-ethynyluridine-10 and related nucleosides” (Bioorg Med Chem Lett, 2017)

Molecular target: RNA-directed RNA polymerase (Hepacivirus hominis, UniProt O39930)
Experiment: Inhibition of wild-type HCV genotype 1b BK NS5B Cdelta55 RNA dependent RNA polymerase using RNA as substrate after 1 hr in presence of NTPs by [33P]-CTP based topcount assay
Design: species or system Hepatitis C virus (isolate BK)
Details: not given

Chain of RNA-directed RNA polymerase (O39930 whole entry): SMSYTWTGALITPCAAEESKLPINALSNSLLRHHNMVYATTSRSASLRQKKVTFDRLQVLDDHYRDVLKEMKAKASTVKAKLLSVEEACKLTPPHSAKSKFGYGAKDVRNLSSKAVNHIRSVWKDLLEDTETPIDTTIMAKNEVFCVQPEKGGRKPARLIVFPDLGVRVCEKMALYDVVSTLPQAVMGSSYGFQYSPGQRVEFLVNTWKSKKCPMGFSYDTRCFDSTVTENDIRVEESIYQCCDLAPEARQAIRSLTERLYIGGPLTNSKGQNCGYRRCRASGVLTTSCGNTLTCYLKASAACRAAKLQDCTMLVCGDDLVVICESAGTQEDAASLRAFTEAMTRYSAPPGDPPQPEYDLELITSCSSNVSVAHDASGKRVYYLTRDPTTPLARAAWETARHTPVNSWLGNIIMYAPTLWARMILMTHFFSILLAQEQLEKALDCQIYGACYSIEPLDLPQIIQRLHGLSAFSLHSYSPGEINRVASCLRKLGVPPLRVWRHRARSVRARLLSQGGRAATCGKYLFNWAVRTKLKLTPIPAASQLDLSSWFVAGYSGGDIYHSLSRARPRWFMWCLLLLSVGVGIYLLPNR

Row | Structure (SMILES) | IC50
1 | C#C[C@]1(O)[C@H](O)[C@@H](COP(=O)(O)OP(=O)(O)OP(=O)(O)O)O[C@H]1n1ccc(=O)[nH]c1=O | 54 µM
2 | C#C[C@@]1(O)[C@H](O)[C@@H](COP(=O)(O)OP(=O)(O)OP(=O)(O)O)O[C@H]1n1ccc(=O)[nH]c1=O | 0.09 µM

Now from value to compound:

Row | IC50 | Structure (SMILES)
3 | 0.16 µM | CC#C[C@@]1(O)[C@H](O)[C@@H](COP(=O)(O)OP(=O)(O)OP(=O)(O)O)O[C@H]1n1ccc(=O)[nH]c1=O
4 | 9.9 µM | CC#C[C@@]1(F)[C@H](O)[C@@H](COP(=O)(O)OP(=O)(O)OP(=O)(O)O)O[C@H]1n1ccc(=O)[nH]c1=O
5 | 1.1 µM | CCCCCCN(C)C.CCCCCCN(C)C.CCCCCCN(C)C.CCCCCCN(C)C.C[C@@]1(F)[C@H](O)[C@@H](COP(=O)(O)OP(=O)(O)OP(=O)(O)O)O[C@H]1n1ccc(=O)[nH]c1=O
6 | 3.6 µM | C#C[C@@]1(F)[C@H](O)[C@@H](COP(=O)(O)OP(=O)(O)OP(=O)(O)O)O[C@H]1n1ccc(=O)[nH]c1=O

Tested on: Hepatitis C virus
Experiment: Antiviral activity against HCV genotype 1b Con1 infected in replicon cells after 3 days by real-time PCR analysis
Assay type: functional, organism-based, Hepacivirus hominis
Details: isolate Con1, 72 h
Outline: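 Con1 genotype 1b replicon cells plated at 5000/well one day before dosing; inhibitor added from DMSO in 10 serial twofold dilutions, triplicate, final 0.5% DMSO, 10% FBS. Harvest 3 days post-dose; replicon RNA measured by real-time RT-PCR (Taqman) normalised to GAPDH RNA; EC50 derived.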

Row | EC50 | Structure (SMILES)
7 | > 100 µM | CC#C[C@@]1(F)[C@H](O)[C@@H](CO)O[C@H]1n1ccc(=O)[nH]c1=O
8 | > 100 µM | C#C[C@@]1(O)[C@H](O)[C@@H](CO)O[C@H]1n1ccc(=O)[nH]c1=O
9 | > 100 µM | CC#C[C@@]1(O)[C@H](O)[C@@H](CO)O[C@H]1n1ccc(=O)[nH]c1=O
